Active and inactive are the calls of the source. No cut-off for these calls is given here.
How the values were obtained:
[1] = biological target: T1, 5-hydroxytryptamine receptor 1A (Homo sapiens, UniProt P08908); assay: Displacement of [3H]LSD from human 5-HT1A receptor expressed in HEK cell membranes after 1.5 hrs by microbeta scintillation counting method
T1 sequence (P08908 whole entry): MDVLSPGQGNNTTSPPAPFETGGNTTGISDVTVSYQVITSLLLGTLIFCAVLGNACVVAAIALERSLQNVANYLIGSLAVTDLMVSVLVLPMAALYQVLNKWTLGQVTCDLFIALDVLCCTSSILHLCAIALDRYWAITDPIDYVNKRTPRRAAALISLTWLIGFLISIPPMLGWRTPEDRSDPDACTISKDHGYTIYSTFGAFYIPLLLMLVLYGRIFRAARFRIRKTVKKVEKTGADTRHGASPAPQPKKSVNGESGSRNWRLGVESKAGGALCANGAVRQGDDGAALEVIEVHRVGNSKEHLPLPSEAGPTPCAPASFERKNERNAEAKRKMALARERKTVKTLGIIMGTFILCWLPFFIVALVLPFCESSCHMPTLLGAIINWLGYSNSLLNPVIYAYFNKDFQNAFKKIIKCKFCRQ
Procedure, shortened: (§1)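 Radioligand binding performed by the NIMH Psychoactive Drug Screening Program. Crude membranes from cells expressing recombinant receptor, with [3H]LSD, in 50 mM Tris-HCl, 10 mM MgCl2, 1 mM EDTA, pH 7.4. Eleven test concentrations. Incubated 1.5 h at room temperature, protected from light. Filtered onto PEI-soaked GF/B filters, then scintillation counting. IC50 converted to Ki; at least three experiments in triplicate.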

[2] = biological target: 5-hydroxytryptamine receptor 1B (Homo sapiens, UniProt P28222); assay: Displacement of [3H]LSD from human 5-HT1B receptor expressed in HEK cell membranes after 1.5 hrs by microbeta scintillation counting method; procedure, shortened: as §1
Chain of 5-hydroxytryptamine receptor 1B (P28222 whole entry): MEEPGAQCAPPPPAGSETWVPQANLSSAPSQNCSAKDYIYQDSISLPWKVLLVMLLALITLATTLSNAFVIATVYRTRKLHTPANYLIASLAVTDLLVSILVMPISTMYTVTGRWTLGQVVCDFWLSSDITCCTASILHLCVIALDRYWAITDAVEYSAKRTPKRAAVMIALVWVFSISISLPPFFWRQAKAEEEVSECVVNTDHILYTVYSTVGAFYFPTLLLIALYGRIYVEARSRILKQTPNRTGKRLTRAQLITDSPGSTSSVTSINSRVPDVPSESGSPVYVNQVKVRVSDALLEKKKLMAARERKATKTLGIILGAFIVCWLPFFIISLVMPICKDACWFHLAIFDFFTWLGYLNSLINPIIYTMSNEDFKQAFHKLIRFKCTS

[3] = biological target: 5-hydroxytryptamine receptor 1D (Homo sapiens, UniProt P28221); assay: Displacement of [3H]LSD from human 5-HT1D receptor expressed in HEK cell membranes after 1.5 hrs by microbeta scintillation counting method; procedure, shortened: as §1
Chain of 5-hydroxytryptamine receptor 1D (P28221 whole entry): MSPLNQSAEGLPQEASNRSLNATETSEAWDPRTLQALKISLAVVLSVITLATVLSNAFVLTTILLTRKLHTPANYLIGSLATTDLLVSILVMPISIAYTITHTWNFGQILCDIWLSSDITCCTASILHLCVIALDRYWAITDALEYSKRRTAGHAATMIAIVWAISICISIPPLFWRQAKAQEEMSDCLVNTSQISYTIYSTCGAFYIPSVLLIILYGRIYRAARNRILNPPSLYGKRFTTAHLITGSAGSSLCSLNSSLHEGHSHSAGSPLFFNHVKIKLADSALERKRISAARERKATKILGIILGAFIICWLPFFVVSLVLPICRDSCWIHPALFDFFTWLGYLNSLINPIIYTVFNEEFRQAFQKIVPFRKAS

[4] = biological target: 5-hydroxytryptamine receptor 1E (Homo sapiens, UniProt P28566); assay: Displacement of [3H]LSD from human 5-HT1E receptor expressed in HEK cell membranes after 1.5 hrs by microbeta scintillation counting method; procedure, shortened: as §1
Chain of 5-hydroxytryptamine receptor 1E (P28566 whole entry): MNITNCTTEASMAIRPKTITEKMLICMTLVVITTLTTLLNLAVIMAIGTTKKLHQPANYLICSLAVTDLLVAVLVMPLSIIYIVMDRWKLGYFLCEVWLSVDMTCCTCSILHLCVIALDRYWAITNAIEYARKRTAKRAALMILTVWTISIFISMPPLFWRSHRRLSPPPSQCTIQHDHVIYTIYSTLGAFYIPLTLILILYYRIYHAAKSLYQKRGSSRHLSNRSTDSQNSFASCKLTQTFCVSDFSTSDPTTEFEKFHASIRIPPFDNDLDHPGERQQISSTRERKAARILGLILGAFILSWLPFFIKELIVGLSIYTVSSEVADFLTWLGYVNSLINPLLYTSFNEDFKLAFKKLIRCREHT

[5] = biological target: 5-hydroxytryptamine receptor 2A (Homo sapiens, UniProt P28223); assay: Displacement of [3H]LSD from human 5-HT2A receptor expressed in HEK cell membranes after 1.5 hrs by microbeta scintillation counting method; procedure, shortened: as §1
Chain of 5-hydroxytryptamine receptor 2A (P28223 whole entry): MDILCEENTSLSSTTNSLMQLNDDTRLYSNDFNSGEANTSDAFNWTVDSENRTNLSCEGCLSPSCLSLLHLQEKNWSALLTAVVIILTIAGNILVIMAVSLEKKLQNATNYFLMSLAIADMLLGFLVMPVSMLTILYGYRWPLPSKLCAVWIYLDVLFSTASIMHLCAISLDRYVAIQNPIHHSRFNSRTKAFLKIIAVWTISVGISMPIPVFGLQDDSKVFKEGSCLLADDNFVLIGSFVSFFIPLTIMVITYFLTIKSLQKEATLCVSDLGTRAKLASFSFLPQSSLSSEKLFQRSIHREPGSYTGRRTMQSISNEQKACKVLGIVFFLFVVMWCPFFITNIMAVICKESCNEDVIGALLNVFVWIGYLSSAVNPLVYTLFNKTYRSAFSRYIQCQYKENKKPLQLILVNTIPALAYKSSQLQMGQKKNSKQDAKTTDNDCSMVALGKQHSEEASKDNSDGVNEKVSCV

[6] = biological target: 5-hydroxytryptamine receptor 2B (Homo sapiens, UniProt P41595); assay: Displacement of [3H]LSD from human 5-HT2B receptor expressed in HEK cell membranes after 1.5 hrs by microbeta scintillation counting method
Chain of 5-hydroxytryptamine receptor 2B (P41595 whole entry): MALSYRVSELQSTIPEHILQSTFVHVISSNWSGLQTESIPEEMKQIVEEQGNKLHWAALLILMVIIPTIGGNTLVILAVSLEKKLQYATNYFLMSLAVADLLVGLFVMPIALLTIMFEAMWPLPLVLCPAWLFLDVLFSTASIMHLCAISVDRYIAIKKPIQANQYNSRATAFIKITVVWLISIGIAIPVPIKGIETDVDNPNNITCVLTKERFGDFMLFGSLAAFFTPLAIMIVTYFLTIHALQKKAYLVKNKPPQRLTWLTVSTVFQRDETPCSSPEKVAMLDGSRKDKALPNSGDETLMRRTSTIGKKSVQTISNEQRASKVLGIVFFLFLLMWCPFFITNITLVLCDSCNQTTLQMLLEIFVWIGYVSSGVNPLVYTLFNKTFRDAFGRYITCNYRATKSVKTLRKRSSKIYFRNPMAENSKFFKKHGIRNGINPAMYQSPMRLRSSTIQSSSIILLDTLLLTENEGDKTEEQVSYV

[7] = biological target: T2, 5-hydroxytryptamine receptor 2C (Homo sapiens, UniProt P28335); assay: Displacement of [3H]LSD from human 5-HT2C receptor expressed in HEK cell membranes after 1.5 hrs by microbeta scintillation counting method; procedure, shortened: as §1
T2 sequence (P28335 whole entry): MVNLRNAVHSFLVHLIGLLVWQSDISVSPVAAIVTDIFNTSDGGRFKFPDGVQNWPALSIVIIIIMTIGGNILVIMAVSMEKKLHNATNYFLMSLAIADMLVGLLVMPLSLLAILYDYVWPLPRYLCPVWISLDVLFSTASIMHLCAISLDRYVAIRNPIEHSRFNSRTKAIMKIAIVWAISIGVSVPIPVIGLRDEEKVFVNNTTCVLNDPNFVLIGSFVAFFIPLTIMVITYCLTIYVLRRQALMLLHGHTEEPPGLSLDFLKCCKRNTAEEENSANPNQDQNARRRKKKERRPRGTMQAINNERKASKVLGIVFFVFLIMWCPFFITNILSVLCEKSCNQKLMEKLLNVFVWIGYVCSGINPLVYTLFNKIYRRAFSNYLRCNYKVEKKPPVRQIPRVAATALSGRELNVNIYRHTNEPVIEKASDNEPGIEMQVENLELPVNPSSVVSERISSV

[8] = biological target: 5-hydroxytryptamine receptor 4 (Homo sapiens, UniProt Q13639); assay: Displacement of [3H]LSD from human 5-HT4 receptor expressed in HEK cell membranes after 1.5 hrs by microbeta scintillation counting method; procedure, shortened: as §1
Chain of 5-hydroxytryptamine receptor 4 (Q13639 whole entry): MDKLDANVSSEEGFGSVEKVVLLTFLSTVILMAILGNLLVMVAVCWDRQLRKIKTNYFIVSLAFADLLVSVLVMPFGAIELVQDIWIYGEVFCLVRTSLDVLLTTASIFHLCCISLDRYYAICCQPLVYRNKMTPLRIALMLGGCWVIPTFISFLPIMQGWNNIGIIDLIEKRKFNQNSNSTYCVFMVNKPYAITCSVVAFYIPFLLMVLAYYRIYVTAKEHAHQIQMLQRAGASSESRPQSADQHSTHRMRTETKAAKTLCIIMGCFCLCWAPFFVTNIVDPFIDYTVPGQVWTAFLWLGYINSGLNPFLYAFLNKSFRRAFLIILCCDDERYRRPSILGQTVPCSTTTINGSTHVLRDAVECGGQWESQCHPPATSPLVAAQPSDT

[9] = biological target: 5-hydroxytryptamine receptor 6 (Homo sapiens, UniProt P50406); assay: Displacement of [3H]LSD from human 5-HT6 receptor expressed in HEK cell membranes after 1.5 hrs by microbeta scintillation counting method; procedure, shortened: as §1
Chain of 5-hydroxytryptamine receptor 6 (P50406 whole entry): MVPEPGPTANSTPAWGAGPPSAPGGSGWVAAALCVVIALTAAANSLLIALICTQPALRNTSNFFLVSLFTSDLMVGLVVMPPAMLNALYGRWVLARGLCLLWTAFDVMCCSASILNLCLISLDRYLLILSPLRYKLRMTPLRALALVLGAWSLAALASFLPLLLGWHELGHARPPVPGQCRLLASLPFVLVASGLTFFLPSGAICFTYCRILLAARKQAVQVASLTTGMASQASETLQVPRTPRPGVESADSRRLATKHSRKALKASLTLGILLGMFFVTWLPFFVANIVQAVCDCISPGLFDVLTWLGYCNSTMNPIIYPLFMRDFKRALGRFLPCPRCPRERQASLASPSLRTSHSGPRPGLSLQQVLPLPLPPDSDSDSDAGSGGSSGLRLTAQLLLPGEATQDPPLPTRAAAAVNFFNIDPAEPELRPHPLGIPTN

Homo sapiens [10] = species on record: Homo sapiens; assay: Selectivity index, ratio of Ki for human 5-HT1D receptor to Ki for human 5-HT7 receptor
Procedure, shortened: (§2)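 Selectivity index taken as Ki at the other 5-HT receptor subtype divided by Ki at 5-HT7R, each from [3H]LSD membrane binding run by the NIMH PDSP. Ki values are means of at least three experiments in triplicate.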

Homo sapiens [11] = species on record: Homo sapiens; assay: Selectivity index, ratio of Ki for human 5-HT1E receptor to Ki for human 5-HT7 receptor; procedure, shortened: as §2
Homo sapiens [12] = species on record: Homo sapiens; assay: Selectivity index, ratio of Ki for human 5-HT2A receptor to Ki for human 5-HT7 receptor; procedure, shortened: as §2
Homo sapiens [13] = species on record: Homo sapiens; assay: Selectivity index, ratio of Ki for human 5-HT2B receptor to Ki for human 5-HT7 receptor; procedure, shortened: as §2
Homo sapiens [14] = species on record: Homo sapiens; assay: Selectivity index, ratio of Ki for human 5-HT2C receptor to Ki for human 5-HT7 receptor; procedure, shortened: as §2
Homo sapiens [15] = species on record: Homo sapiens; assay: Selectivity index, ratio of Ki for human 5-HT6 receptor to Ki for human 5-HT7 receptor; procedure, shortened: as §2
[16] = biological target: T3, 5-hydroxytryptamine receptor 7 (Homo sapiens, UniProt P34969); assay: Inverse agonist activity at human 5-HT7 receptor expressed in HEK293 cells assessed as decrease in Gs protein-mediated cAMP accumulation by luminescence-based assay; format: functional, cell-based
T3 sequence (P34969 whole entry): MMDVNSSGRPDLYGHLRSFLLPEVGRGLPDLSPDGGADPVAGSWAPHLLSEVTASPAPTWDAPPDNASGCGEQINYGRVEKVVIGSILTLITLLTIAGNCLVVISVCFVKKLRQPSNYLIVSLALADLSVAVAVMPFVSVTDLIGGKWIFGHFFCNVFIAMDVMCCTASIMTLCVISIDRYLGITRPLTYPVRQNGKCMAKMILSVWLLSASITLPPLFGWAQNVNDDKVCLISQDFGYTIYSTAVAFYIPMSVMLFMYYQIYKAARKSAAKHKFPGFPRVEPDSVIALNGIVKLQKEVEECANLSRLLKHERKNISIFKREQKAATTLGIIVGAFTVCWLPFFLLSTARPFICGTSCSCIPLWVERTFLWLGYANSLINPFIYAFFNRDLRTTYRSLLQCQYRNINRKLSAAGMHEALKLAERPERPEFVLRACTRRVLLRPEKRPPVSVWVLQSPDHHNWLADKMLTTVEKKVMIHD
Procedure, shortened: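 HEK293 cells transiently transfected by calcium phosphate with human 5-HT7R and GloSensor-22F cAMP biosensor. After 5-6 h recovery, loaded with GloSensor reagent in HBSS/20 mM HEPES, pH 7.4. Test compounds at 0.01 nM-100 μM final; antagonist mode uses 5-HT stimulation. Luminescence read. Data normalised to 5-HT or SB269970 (100%) and vehicle (0%). Three experiments, at least triplicate.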

[17] = biological target: T3, 5-hydroxytryptamine receptor 7; assay: Agonist activity at tTA containing TCS cleavage site-fused 5-HT7 receptor (unknown origin) expressed in tTA-dependent luciferase reporter/TEV-fused beta-arrestin2 expressing HTLA cells assessed as induction of beta-arrestin2 recruitment after 22 hrs by Tango assay relative to 5-HT; format: functional, cell-based
Procedure, shortened: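 HTLA cells (HEK293 stably expressing tTA-dependent luciferase reporter and β-arrestin2-TEV) transiently transfected with 5-HT7R-TCS-tTA. Plated in 1% dialysed FBS medium for 6 h, then given test compounds at 0.01 nM-100 μM final, about 22 h. Antagonist mode adds 1 μM 5-HT. BrightGlo luminescence read. Normalised to 5-HT (100%) and vehicle (0%). Three experiments, at least triplicate.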

[18] = biological target: T3, 5-hydroxytryptamine receptor 7; assay: Antagonist activity at tTA containing TCS cleavage site-fused 5-HT7 receptor (unknown origin) expressed in tTA-dependent luciferase reporter/TEV-fused beta-arrestin2 expressing HTLA cells assessed as inhibition of 5-HT-induced beta-arrestin2 recruitment after 22 hrs by Tango assay; format: functional, cell-based
[19] = biological target: T3, 5-hydroxytryptamine receptor 7

Ki [1]	Ki [2]	Ki [3]	Ki [4]	Ki [5]	Ki [6]	Ki [7]	Ki [8]	Ki [9]	Ratio Ki (Homo sapiens [10])	Ratio Ki (Homo sapiens [11])	Ratio Ki (Homo sapiens [12])	Ratio Ki (Homo sapiens [13])	Ratio Ki (Homo sapiens [14])	Ratio Ki (Homo sapiens [15])	Activity [16]	Emax [17]	inhibition [18]	IC50 [19]	SMILES
> 10 µM	> 10 µM	147 nM	1790 nM	138 nM	150 nM	20 nM	> 10 µM	492 nM	9.2	112	8.6	9.4	1.3	30.8	Active	40.3%	inactive	0.844 µM	Cc1ccc(-c2noc3c2CCNCC3)cc1
1.87 µM	> 10 µM	636 nM	793 nM	175 nM	97 nM	200 nM	> 10 µM	416 nM	6.1	7.6	1.7	0.9	1.9	4	Active	53.9%	inactive	6.98 µM	Fc1ccc(-c2n[nH]c3c2CCNCC3)cc1

SMILES	Ki [1]	Ki [2]	Ki [3]	Ki [4]	Ki [5]	Ki [6]	Ki [7]	Ki [8]	Ki [9]	Ratio Ki (Homo sapiens [10])	Ratio Ki (Homo sapiens [11])	Ratio Ki (Homo sapiens [12])	Ratio Ki (Homo sapiens [13])	Ratio Ki (Homo sapiens [14])	Ratio Ki (Homo sapiens [15])	Activity [16]	Emax [17]	inhibition [18]	IC50 [19]
Clc1ccc(-c2n[nH]c3c2CCNCC3)cc1	> 10 µM	> 10 µM	2110 nM	1370 nM	187 nM	100 nM	799 nM	> 10 µM	248 nM	70.5	45.5	6.2	3.3	26.6	8.3	Active	62.8%	inactive	7.79 µM

Reference: ChEMBL document CHEMBL4196105, “Discovery of β-Arrestin Biased Ligands of 5-HT7R” (J Med Chem, 2018)
